Laboratory results from ChEMBL document CHEMBL1141291, “Bioactive constituents of the roots of Polyalthia cerasoides” (J Nat Prod, 2007).
≈ marks a conversion by molar mass, not a printed value. Calls of active or inactive are those of the source. No cut-off for these calls is given here.

Key:
[1] = system: KB; assay: Cytotoxicity against human KB cells; assay type: functional, cell-based
Method in brief: (§1)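 Tested on human epidermoid carcinoma (KB), breast cancer (BC1) and small cell lung cancer (NCI-H187) cell lines. Growth was read by a colorimetric method following Skehan and co-workers. Ellipticine was run as the reference substance.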

[2] = system: Plasmodium falciparum; assay: Antimalarial activity against multidrug-resistant Plasmodium falciparum K1 in [3H]hypoxanthine incorporation microculture radioisotope assay; assay type: functional, organism-based
Method in brief: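 P. falciparum K1 maintained in culture by the Trager and Jensen method. Growth was measured in vitro by [3H]-hypoxanthine uptake in a microculture radioisotope format (Desjardins method). IC50 is the concentration giving 50% reduction in parasite growth. Artemisinin was the standard.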

[3] = system: Mycobacterium tuberculosis; assay: Antituberculosis activity against Mycobacterium tuberculosis H37Ra by microplate alamar blue assay; assay type: functional
[4] = system: NCI-H187; assay: Cytotoxicity against human NCI-H187 cells; assay type: functional, cell-based; method in brief: as §1
[5] = Cytotoxicity against human BC1 cells; assay type: functional, cell-based; method in brief: as §1

SMILES	IC50 [1]	IC50 [2]	Activity [3]	IC50 [4]	IC50 [5]	MIC [3]	Activity [2]
COc1ccc(C[C@H]2c3cc(OC)c(OC)cc3CCN2C)cc1O [LAUDANIDINE]	> 5 µg/mL	7 µg/mL (≈ 20.4 µM)	inactive	> 5 µg/mL	> 5 µg/mL	–	–
COc1cc2c(cc1O)[C@H](Cc1ccc(OC)c(OC)c1)N(C)CC2 [CODAMINE]	> 5 µg/mL	4.2 µg/mL (≈ 12.2 µM)	inactive	> 5 µg/mL	> 5 µg/mL	–	–
CCCCC#CC#CC#CCCCCCCCC(=O)O	> 5 µg/mL	5 µg/mL (≈ 18.4 µM)	–	> 5 µg/mL	13 µg/mL (≈ 47.7 µM)	6.25 µg/mL (≈ 22.9 µM)	–
C=C1CC[C@@H]2O[C@]2(C)CC[C@@H]2[C@@H]1CC2(C)C	> 5 µg/mL	2.8 µg/mL (≈ 12.7 µM)	inactive	19.5 µg/mL (≈ 88.5 µM)	> 5 µg/mL	–	–
Cc1c2ccncc2c(C)c2c1[nH]c1ccccc12 [ELLIPTECINE]	0.36 µg/mL (≈ 1.46 µM)	–	–	0.32 µg/mL (≈ 1.3 µM)	0.26 µg/mL (≈ 1.06 µM)	–	–
COc1ccc2c(c1)c(-c1c3c4c(cc5c(c4c4ccc(OC)cc14)OCO5)CCN3)c1c3c(cc4c(c32)OCO4)CCN1 [BIDEBILINE E]	–	4.2 µg/mL (≈ 7.18 µM)	–	–	–	6.25 µg/mL (≈ 10.7 µM)	–
NC[C@H]1O[C@H](O[C@H]2[C@H](O)[C@@H](O[C@H]3O[C@H](CO)[C@@H](O)[C@H](N)[C@H]3O)[C@H](N)C[C@@H]2N)[C@H](O)[C@@H](O)[C@@H]1O.O=S(=O)(O)O [KANAMYCIN SULFATE]	–	–	–	–	–	2.5 µg/mL	–
C[C@@H]1CC[C@H]2[C@@H](C)C(=O)O[C@@H]3O[C@@]4(C)CC[C@@H]1[C@]32OO4 [ARTEMISININ]	–	0.001 µg/mL (≈ 0.00354 µM)	–	–	–	–	–
NNC(=O)c1ccncc1 [ISONIAZID]	–	–	–	–	–	0.05 µg/mL (≈ 0.365 µM)	–
C/C1=C\CC/C(C)=C/CC(C)(C)/C=C/C1 [ALPHA-HUMULONE]	> 5 µg/mL	–	–	> 5 µg/mL	> 5 µg/mL	6.25 µg/mL (≈ 30.6 µM)	inactive
